# Compound activity from PubChem BioAssay.
# A selection: hits, their analogues and other compounds. The true share with any hit is near 3.1%.
# aDG glyco up = increases alpha dystroglycan glycosylation; Pro5-aDG cells, alpha-DG glycosylation AlphaScreen (IIH6); 0% Pro5, 100% B10-LARGE cell signal; activation, % at 10 µM; 0.22% of 360,000 active;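 active means activation of at least 8% versus controls, or a plate z-score of at least 8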;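 further: Pro5 are CHO cells carrying HIG-tagged alpha-DG that lacks glycosylation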
# ADAM17 inh = inhibitors of human ADAM17. AID 720648. 0.83% of 370,000 active. inhibition, % at 6.95 µM. recombinant ADAM17, EDANS/DABCYL FRET peptide cleavage. P78536;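 active means inhibition above the mean of compounds lying between control limits plus 3 SD, set per campaign, cut at about 8.5% in these data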;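 further: 0% = DMSO-only wells as the low control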
# MPTP inh = inhibitors of mitochondrial permeability transition pore; isolated mouse mitochondria, Ca2+ swelling absorbance, 30 min; inhibition, % at 10 µM; 1.4% of 360,000 active; AID 602449;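 active means inhibition of 50% or more, scaled per plate between neutral and stimulator controls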;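 further: 0% = DMSO wells given calcium and 100% = 1 mM EGTA wells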
# ADAM10 inh = inhibitors of human ADAM10; O14672; recombinant ADAM10, EDANS/DABCYL FRET peptide cleavage, 3 h; inhibition, % at 7 µM; 0.62% of 370,000 active; AID 720582;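 active means inhibition above a per-campaign cutoff equal to the mean of compounds falling between control-based bounds plus 3 SD, cut at about 20% in these data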;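 further: 0% = DMSO wells while the 100% control is not disclosed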
# Target sequence (O14672 214-748 limits assumed): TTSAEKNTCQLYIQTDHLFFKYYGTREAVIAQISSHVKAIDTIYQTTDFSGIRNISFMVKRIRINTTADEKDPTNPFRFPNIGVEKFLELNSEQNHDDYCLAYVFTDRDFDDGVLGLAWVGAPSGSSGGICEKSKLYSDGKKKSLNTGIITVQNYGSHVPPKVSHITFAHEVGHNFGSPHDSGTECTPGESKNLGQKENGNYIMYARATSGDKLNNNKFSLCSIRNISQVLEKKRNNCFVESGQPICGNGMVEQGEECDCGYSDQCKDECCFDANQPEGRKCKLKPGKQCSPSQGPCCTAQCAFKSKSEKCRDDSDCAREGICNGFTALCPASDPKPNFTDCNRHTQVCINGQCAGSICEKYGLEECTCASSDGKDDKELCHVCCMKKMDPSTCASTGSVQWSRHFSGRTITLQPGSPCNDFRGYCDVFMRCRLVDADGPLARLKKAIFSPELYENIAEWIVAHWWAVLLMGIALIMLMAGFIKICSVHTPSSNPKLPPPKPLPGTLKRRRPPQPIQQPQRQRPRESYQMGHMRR
# V-ATPase pHluor = alters yeast V-ATPase proton transport | S. cerevisiae, pHLuorin cytosolic pH fluorescence | response, % at 10 µM | 0.37% of 350,000 active; in the data active means response mostly above about 7.3%, no sharp cut-off; inactive means mostly below about 5.4%; further: actives read high
# Lipid droplet = hepatic lipid droplet formation modulation | AML12 mouse hepatocytes, oleate lipid droplets, BODIPY imaging | inhibition, % at 6.5 µM | 0.4% of 240,000 active | AID 1656;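 active means lipid droplet intensity inhibited by at least 50%, with more than 500 cells counted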
#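 Material – mouse AML12 hepatocyte cell line, fixed after treatment · Compound dosing – one dose, 6.5 µM compound · Times – compound with oleate, overnight · Measured by – Image-based BODIPY and DAPI two-channel analysis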
# MPTP counter = mitochondrial membrane potential, counter-screen. inhibition, % at 10 µM. 78% of 5,000 active. isolated mitochondria, Rhodamine 123 fluorescence. AID 624504. shares compounds with MPTP inh; in the data active means inhibition above about 22%;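 further: 0% = DMSO vehicle and 100% = positive control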
# MPTP abs DR = MPTP inhibition, dose response swelling confirmation | shares compounds with MPTP inh | isolated mitochondria swelling, absorbance | IC50, µM | 58% of 780 active | AID 651561; in the data active means IC50 below about 20 µM
# MPTP counter DR = active in counter-screen for permeability transition pore inhibitors. shares compounds with MPTP inh. isolated mitochondria counterscreen, fluorescence read-out. IC50, µM. 49% of 780 active; in the data active means IC50 below about 80 µM
# Starred values were filed as active, the others as inactive; i = inactive; / = not tested or not shown.
SMILES,aDG glyco up,ADAM17 inh,MPTP inh,ADAM10 inh,V-ATPase pHluor,Lipid droplet,MPTP counter,others
CC(C)COc1ccc(S(=O)(=O)NNC(=O)c2cc3ccccc3o2)cc1,0.1,7.6,60.3*,13.7,-1.4,34.2,49.9*,
O=C(/C=C/c1ccc(Br)cc1)NC(=O)c1ccccc1O,-0.1,0.8,102.5*,3.2,-0.6,43.6,88.4*,
C[C@H](O)[C@@H]1CN2CCc3c([nH]c4c(-c5ccccc5)cccc34)[C@@H]2C[C@@H]1N(C)C(=O)c1ccco1,/,-20.0,/,-63.5,/,/,/,
COCCCNC(=O)c1ccc(Cn2c(=O)c3ccccc3n(Cc3ccc([N+](=O)[O-])cc3)c2=O)cc1,/,-4.0,/,-2.4,/,/,/,
Cc1ccc(OCc2cc(C(=O)N3CCCC3)no2)cn1,-0.1,-0.5,0.6,-0.6,-1.6,-6.9,/,
Cc1cccc(S(=O)(=O)Nc2nc3ccccc3nc2Nc2ccc3c(c2)OCO3)c1,0.2,-1.3,96.6*,-6.2,0.0,-14.3,64.7*,
O=C(Nc1ccc(Cl)cc1)OCCN1CCOCC1,0.0,-7.3,0.0,-23.5,-0.8,/,/,
COc1ccc(CNC(=O)c2cc3c(C)nc4ccccc4c3o2)c(OC)c1,-0.1,/,73.4*,/,/,/,96.2*,
Cc1csc2c(N3CCN(C(=S)Nc4ccc(F)cc4F)CC3)ncnc12,0.1,-1.5,91.7*,3.3,-6.1,13.2,91.0*,
O=[N+]([O-])c1cccc(S(=O)(=O)Nc2nc3ccccc3nc2Nc2cccc(S(=O)(=O)N3CCCCC3)c2)c1,-0.4,-0.1,59.5*,-1.4,-3.2,2.0,30.2*,
O=C1N(Cc2ccccc2)c2ccccc2C12CCCc1oc(CCc3ccccc3)nc12 (stereo unspecified),/,3.7,/,10.5,/,/,/,
O=C(Cc1ccccc1[N+](=O)[O-])NCc1ccc(Cl)cc1,-0.3,-0.4,-3.4,1.3,-0.4,0.9,/,
Cc1ccc(CNc2nc(NCc3ccccc3)nc3ccsc23)c(C)c1,2.1,0.8,53.3*,1.8,/,/,100.8*,
CCOC(=O)c1c(C)[nH]c(N=Nc2cccc(OC)c2)c1C,-0.8,0.5,-0.1,8.5,4.3,8.1,/,
COc1ccc(S[C@]2(C(=O)N3CCCC3)CC(=O)N(c3ccc4c(ccn4C)c3)[C@@H]2c2ccc(OC)cc2)cc1,/,3.9,/,1.8,/,/,/,
O=C(c1cc(COc2ccc3ncccc3c2)on1)N1CCCC1,1.3,-9.5,52.2*,-15.1,2.5,-34.1,69.9*,
CC(=O)Nc1ccc(N2CCOCC2)c(S(=O)(=O)Nc2ccccc2Cl)c1,0.1,-0.4,1.1,2.4,/,/,/,
Cc1ccc(CCNc2ncnc(Cl)c2N)cc1,4.1,-0.8,100.6*,-14.6,2.6,/,108.2*,
CCC(C)NC(=O)c1cc(-c2ccccc2O)on1 (stereo unspecified),-0.5,-1.2,52.9*,-4.5,5.4,/,1.4,MPTP abs DR=i;MPTP counter DR=>80
Cc1ccc(-c2cc(-c3n[nH]c(=S)o3)c3ccccc3n2)cc1,-0.1,-21.3,93.6*,-138.7,3.5,5.3,63.5*,
C[C@H]1[C@@H](OC(=O)Nc2ccc(Br)cc2)CC[C@@]23CCCN2C(=O)CCC[C@@H]13,/,-2.1,/,-0.6,/,/,/,
CN1CCN(CCCC(=O)c2ccc(C3CCCC3)cc2)CC1,4.4,3.8,78.7*,2.2,1.5,19.6,-1.6,MPTP abs DR=5.91*;MPTP counter DR=19*
O=C(c1cc(F)ccc1F)N(Cc1ccccn1)CC1CCCO1 (stereo unspecified),/,-3.7,/,-1.6,/,/,/,
Cc1cnc(C(=O)Nc2ccc(OC(F)(F)F)cc2)cn1,-0.1,-1.1,0.7,2.2,2.0,-7.7,/,
Cc1ccccc1C(=O)n1ccc2ccc(-c3ccc4ccn(Cc5ccccc5)c4c3)cc21,/,-12.5,/,-45.1,/,/,/,
SMILES,aDG glyco up,ADAM17 inh,MPTP inh,ADAM10 inh,V-ATPase pHluor,Lipid droplet,MPTP counter,others
CCOC(=O)c1ccc(NC(=O)NCCc2ccccc2OC)cc1,0.1,4.6,2.9,7.5,-1.9,-11.3,/,
OC(COc1ccc(OCC(O)CN2CCN(Cc3ccccc3)CC2)cc1)CN1CCN(Cc2ccccc2)CC1 (stereo unspecified),2.9,4.1,53.7*,1.8,-0.5,/,-1.9,MPTP abs DR=12.4*;MPTP counter DR=29.6*
CCCCCCCCN1C(=O)[C@@H](CC(=O)N2CCN(C(=O)OCC)CC2)C[C@@]2(C(=O)OC)C1=C[C@H](C(C)C)O[C@@H]2C1CC1,/,-0.6,/,1.2,/,/,/,
O=C1CC(c2ccc3ccccc3c2)N=C2N(Cc3ccc4c(c3)OCO4)C/C(=C/c3ccccc3)N12 (stereo unspecified),/,0.5,/,7.3,/,/,/,
C=CCNCCOc1ccc(C(C)(C)c2ccccc2)cc1,0.7,-1.6,77.6*,0.1,-0.8,0.8,-11.8,MPTP abs DR=14.9*;MPTP counter DR=>80
O=C(c1ccc2c(=O)n(C3CCCC3)c(=S)[nH]c2c1)N1CCCCCC1,0.8,0.3,89.2*,-0.5,0.7,10.8,79.1*,
Cc1ccc2[nH]c3c(NCc4ccco4)ncnc3c2c1,4.7*,-127.0,59.9*,-405.4,-5.0,/,84.7*,
CS(=O)(=O)C1=NSC2=NC(=O)/C(=C\c3cccn3-c3ccc(Cl)cc3)C(=N)N21,-0.1,-0.7,96.1*,-5.2,3.1,-1.6,60.6*,
C[C@@H]1/C=C/CC(=O)N[C@H](c2ccccc2)[C@H](C)/C=C/CC(=O)N[C@@H]1c1ccccc1,/,-5.5,/,-5.8,/,/,/,
CC1(C)CC(=O)C2=C(C1)NC1=C(C(=O)c3ccccc31)C2c1cc([N+](=O)[O-])ccc1O (stereo unspecified),-0.1,1.1,93.7*,8.9,1.0,-5.6,56.9*,
Clc1cc(Cl)cc(CNC2CCC23CCC(c2ccccc2)CC3)c1 (stereo unspecified),/,-1.1,/,0.3,/,/,/,
CC(O)(c1ccccc1)c1nc(-c2ccc(F)c(Cl)c2)cs1 (stereo unspecified),-0.1,3.1,2.7,15.3,/,/,/,
O=C(Nc1cccc(Cl)c1)N(CCCN1CCOCC1)Cc1ccccc1F,0.2,3.2,95.2*,7.3,-6.0,-15.2,95.2*,
CC(C)OC(=O)NCCOC(=O)Nc1ccc(Cl)c(Cl)c1,0.5,5.4,97.4*,10.8,0.1,-25.2,98.1*,
Cc1nc2ccccc2n1CC(=O)NCc1ccccc1,2.7,-3.1,70.4*,-4.3,0.2,-25.6,19.7,MPTP abs DR=i;MPTP counter DR=31.4*
CCCC1CCC2(CCC(=O)N2CCOC)CC1 (stereo unspecified),/,-1.5,/,-1.5,/,/,/,
COc1cccc(-c2ncn(CCc3ccccc3OC)c2CC(C)C)c1,/,6.1,/,18.2,/,/,/,
Cc1nn(-c2ccccc2)c2c1C(c1cccs1)C(C#N)=C(N)O2 (stereo unspecified),0.0,/,75.3*,/,0.3,4.1,7.2,
Cc1cc(Cl)c(S(=O)(=O)N2CCN(c3ccc(F)cc3)CC2)cc1OCC(=O)NC1CCCCC1,2.9,-2.1,80.0*,-7.9,4.9,0.3,70.3*,
